Consider 16 compounds from ChEMBL document CHEMBL1152600, “Dibenzazecine scaffold rebuilding--is the flexibility always essential for high dopamine receptor affinities?” (Bioorg Med Chem, 2009).

The target in experiment [1] is T1, D(2) dopamine receptor (Homo sapiens, UniProt P14416). Kind of experiment: Antagonist activity at human dopamine D2L receptor expressed in HEK293 cells assessed as quinpirole-induced intracellular calcium by fluorescence microplate reader. It counts as functional, cell-based. The procedure, abridged: (§1)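 They were then injected with standard agonist at 1 µM final: SKF 38393 for D1, quinpirole for D2L. Fluorescence was read at ex 485/em 520 nm for 30 s. Peak signal was fitted with a sigmoidal curve. At least two experiments, 4 or 6 replicates each.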
T1 sequence (P14416 whole entry): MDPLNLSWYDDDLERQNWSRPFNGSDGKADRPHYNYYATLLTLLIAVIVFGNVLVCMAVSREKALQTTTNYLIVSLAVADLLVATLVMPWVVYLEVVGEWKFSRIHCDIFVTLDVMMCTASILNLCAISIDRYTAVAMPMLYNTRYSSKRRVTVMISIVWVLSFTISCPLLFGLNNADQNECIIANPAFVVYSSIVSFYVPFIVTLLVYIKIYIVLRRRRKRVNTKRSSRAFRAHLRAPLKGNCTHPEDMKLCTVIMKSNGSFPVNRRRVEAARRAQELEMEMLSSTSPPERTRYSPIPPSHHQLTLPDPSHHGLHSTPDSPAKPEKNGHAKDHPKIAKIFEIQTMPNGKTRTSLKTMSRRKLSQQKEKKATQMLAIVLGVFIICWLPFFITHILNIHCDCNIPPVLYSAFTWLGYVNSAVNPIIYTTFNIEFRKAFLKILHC

In experiment [2] the target is T2, D(4) dopamine receptor (Homo sapiens, UniProt P21917).
T2 sequence (P21917 whole entry): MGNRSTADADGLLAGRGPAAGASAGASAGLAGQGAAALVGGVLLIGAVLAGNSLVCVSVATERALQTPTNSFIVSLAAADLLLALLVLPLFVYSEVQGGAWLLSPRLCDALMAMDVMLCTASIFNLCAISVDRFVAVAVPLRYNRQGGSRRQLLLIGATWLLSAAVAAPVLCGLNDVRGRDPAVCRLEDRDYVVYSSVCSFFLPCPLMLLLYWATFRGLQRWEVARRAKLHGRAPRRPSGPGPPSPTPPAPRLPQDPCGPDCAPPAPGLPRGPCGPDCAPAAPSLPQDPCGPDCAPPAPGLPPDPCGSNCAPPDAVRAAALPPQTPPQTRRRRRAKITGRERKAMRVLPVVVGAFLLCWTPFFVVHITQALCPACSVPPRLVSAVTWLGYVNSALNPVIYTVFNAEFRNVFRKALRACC
Description: Displacement of [3H]spiperone from human dopamine D4 receptor expressed in CHO cells by scintillation counting. Format: cell-based. On the technique in general: Loss of bound radioactivity is the signal in a displacement assay; it reports binding, not function.

Experiment [3] deals with T1, D(2) dopamine receptor. Description: Agonist activity at human dopamine D2L receptor expressed in HEK293 cells assessed as intracellular calcium by fluorescence microplate reader. Format: functional, cell-based. Summed up: (§2)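 Human receptor in HEK293 cells, loaded 45 min at 37 °C with Oregon Green 488 BAPTA-1/AM plus Pluronic F-127 in Krebs-HEPES buffer (pH 7.4). Cells were suspended, plated and held 30 min at 37 °C, 5% CO2. Test compound was injected at rising concentrations. Fluorescence was read at ex 485/em 520 nm for 30 s. Maximum intensity was fitted with a sigmoidal curve. At least two experiments, 4 or 6 replicates each.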

Experiment [4] addresses T3, D(1A) dopamine receptor (Homo sapiens, UniProt P21728). Kind of experiment: Antagonist activity at human dopamine D1 receptor expressed in HEK293 cells assessed as SKF-38393-induced intracellular calcium by fluorescence microplate reader. It counts as functional, cell-based. The procedure, abridged: as §1
A general note: Calcium flux is commonly read through the fluorescence of an indicator in the cells.

Experiment [5] concerns the target T3, D(1A) dopamine receptor. Description: Agonist activity at human dopamine D1 receptor expressed in HEK293 cells assessed as intracellular calcium by fluorescence microplate reader. Format: functional, cell-based. The procedure, abridged: as §2
For experiment [6], the target named is D(1B) dopamine receptor (Homo sapiens, UniProt P21918). Kind of experiment: Displacement of [3H]SCH23390 from human dopamine D5 receptor expressed in CHO cells by scintillation counting. Format: cell-based.
Chain of D(1B) dopamine receptor (P21918 whole entry): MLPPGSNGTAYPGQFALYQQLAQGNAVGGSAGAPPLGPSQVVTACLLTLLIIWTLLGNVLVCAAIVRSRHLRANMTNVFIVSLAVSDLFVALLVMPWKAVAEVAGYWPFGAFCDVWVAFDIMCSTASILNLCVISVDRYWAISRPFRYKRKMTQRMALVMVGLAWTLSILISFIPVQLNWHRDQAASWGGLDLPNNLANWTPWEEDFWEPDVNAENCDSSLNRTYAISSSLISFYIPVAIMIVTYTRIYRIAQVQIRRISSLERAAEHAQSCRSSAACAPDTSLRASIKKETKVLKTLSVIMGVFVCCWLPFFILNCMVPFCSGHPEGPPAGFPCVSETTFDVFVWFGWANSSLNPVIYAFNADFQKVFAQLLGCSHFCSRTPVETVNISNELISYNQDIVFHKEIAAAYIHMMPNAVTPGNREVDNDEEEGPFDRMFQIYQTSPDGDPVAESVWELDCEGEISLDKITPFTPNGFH
The target in experiment [7] is T3, D(1A) dopamine receptor. Kind of experiment: Displacement of [3H]SCH23390 from human dopamine D1 receptor expressed in CHO cells by scintillation counting. Format: cell-based.
The target of experiment [8] is T1, D(2) dopamine receptor. Description: Displacement of [3H]spiperone from human dopamine D2L receptor expressed in CHO cells by scintillation counting. It counts as cell-based.
Experiment [9] addresses D(3) dopamine receptor (Homo sapiens, UniProt P35462). Description: Displacement of [3H]spiperone from human dopamine D3 receptor expressed in CHO cells by scintillation counting. Format: cell-based.
Experiment [10] concerns the target D(3) dopamine receptor (Rattus norvegicus, UniProt P19020). Description: Displacement of [3H]spiperone from rat dopamine D3 receptor expressed in CHO cells by scintillation counting. It counts as cell-based.

SMILES strings stand for the structures. Activity calls are given as the source filed them. The rule behind the calls is not given here.

As usually defined, the Ki is the dissociation constant of the complex between target and ligand, obtained from inhibition or displacement. Low readings indicate higher affinity, high ones lower affinity.

Chain of D(3) dopamine receptor (Homo sapiens, UniProt P35462) (P35462 whole entry): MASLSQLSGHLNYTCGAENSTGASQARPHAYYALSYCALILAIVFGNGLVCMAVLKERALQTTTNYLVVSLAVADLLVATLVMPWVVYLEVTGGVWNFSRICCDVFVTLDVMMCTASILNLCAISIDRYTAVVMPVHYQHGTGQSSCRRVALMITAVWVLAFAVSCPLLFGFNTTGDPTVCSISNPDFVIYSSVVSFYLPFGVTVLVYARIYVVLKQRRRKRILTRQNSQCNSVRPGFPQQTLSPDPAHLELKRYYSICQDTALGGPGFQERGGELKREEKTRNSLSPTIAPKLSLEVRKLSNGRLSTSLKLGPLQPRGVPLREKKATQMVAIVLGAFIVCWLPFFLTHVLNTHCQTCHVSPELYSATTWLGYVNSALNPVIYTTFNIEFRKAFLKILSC
T3 sequence (P21728 whole entry): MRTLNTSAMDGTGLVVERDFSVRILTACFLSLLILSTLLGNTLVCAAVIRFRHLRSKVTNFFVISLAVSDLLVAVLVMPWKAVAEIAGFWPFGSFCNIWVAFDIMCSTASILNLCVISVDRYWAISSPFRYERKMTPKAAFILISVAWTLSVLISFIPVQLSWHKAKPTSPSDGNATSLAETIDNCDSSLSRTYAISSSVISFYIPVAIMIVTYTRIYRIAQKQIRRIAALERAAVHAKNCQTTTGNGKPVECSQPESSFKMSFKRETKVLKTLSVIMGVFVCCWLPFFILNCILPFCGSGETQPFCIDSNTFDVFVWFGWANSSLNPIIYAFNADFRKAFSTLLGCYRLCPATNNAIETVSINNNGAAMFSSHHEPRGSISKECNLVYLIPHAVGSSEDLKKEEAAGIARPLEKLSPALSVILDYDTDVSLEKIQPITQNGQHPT
Chain of D(3) dopamine receptor (Rattus norvegicus, UniProt P19020) (P19020 whole entry): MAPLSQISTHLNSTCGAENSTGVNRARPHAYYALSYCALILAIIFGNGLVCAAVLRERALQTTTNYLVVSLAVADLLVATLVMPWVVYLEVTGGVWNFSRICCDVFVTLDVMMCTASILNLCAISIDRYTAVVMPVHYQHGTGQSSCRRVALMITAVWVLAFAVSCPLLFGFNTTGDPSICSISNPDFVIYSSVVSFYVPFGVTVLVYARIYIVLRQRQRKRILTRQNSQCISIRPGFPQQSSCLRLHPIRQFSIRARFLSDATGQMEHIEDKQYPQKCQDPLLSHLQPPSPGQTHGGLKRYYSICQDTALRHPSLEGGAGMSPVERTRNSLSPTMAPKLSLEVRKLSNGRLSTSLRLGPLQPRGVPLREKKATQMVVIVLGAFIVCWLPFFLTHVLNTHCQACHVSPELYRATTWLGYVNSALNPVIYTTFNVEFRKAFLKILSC

With `COc1ccc2c(c1)CCN(C)CCc1ccccc1C2`, the result in experiment [1] and in experiment [4] was Active. In addition, the affinity in experiment [2] corresponds to a Ki of 43.4 nM. The result in experiment [3] and in experiment [5] was inactive.
For `CN1CCc2ccccc2Cc2ccc(O)cc2CC1`, the result in experiment [1] and in experiment [4] was Active. The result in [3] and in experiment [5] was inactive.
`CN1CCc2cc(O)ccc2CCc2ccccc2C1`: the result in experiment [1] and in [4] was Active. The result in experiment [3] and in experiment [5] was inactive.
On to `Oc1ccc2c(c1)CCN1CCc3ccccc3C21` (stereo unspecified), for which the result in experiment [1] and in [4] was Active. Also, the Ki in [6], in experiment [7], in experiment [2], in [8] and in experiment [9] was more than 10000 nM in each case. Besides, the outcome in experiment [3] and in [5] was inactive.
For the compound `COc1ccc2c(c1)CCN(C)Cc1ccccc1CC2`, the outcome in experiment [1] and in [4] was Active. Also, the inhibitory constant (Ki) is 1510 nM in experiment [6]; 1730 nM in [7]; more than 10000 nM in experiment [2]; more than 10000 nM in [8]; more than 10000 nM in experiment [9]. The outcome in experiment [3] and in experiment [5] was inactive.
Consider `COc1cc2c(cc1O)[C@@H]1Cc3ccc(O)c(OC)c3CN1CC2` [STEPHOLIDINE], for which the outcome in experiment [1] and in experiment [4] was Active. The inhibitory constant (Ki) in experiment [6] was found to be 4.4 nM; in experiment [7] it was 5.9 nM; in experiment [2], 3750 nM; in experiment [10], 30 nM; in [8] it was 974 nM. The outcome in experiment [3] and in experiment [5] was inactive.
In the case of `COc1ccc2c(c1)CCCN(C)Cc1ccccc1C2`, the outcome in experiment [1] and in experiment [4] was Active. For the same compound, the inhibitory constant (Ki) in experiment [6] is more than 10000 nM; in experiment [7] it was 1260 nM; in experiment [2] it was more than 10000 nM; in experiment [8], more than 10000 nM; in experiment [9], more than 10000 nM. Also, the result in experiment [3] and in experiment [5] was inactive.
As to `CN1CCCc2cc(O)ccc2Cc2ccccc2C1`, the values for the Ki in [6] and in experiment [7] were 1810 nM and 2070 nM, respectively. The result in [4] was Active. Also, the outcome in experiment [5] was inactive.
As to `COc1ccc2c(c1)CCN(C)C2Cc1ccccc1C` (stereo unspecified), the outcome in experiment [1] and in [4] was Active. Besides, the Ki in experiment [6] was more than 10000 nM; in [7], 2350 nM; in experiment [2], 6640 nM; in experiment [8] it was 7370 nM; in experiment [9], more than 10000 nM. The outcome in experiment [3] and in experiment [5] was inactive.
As to `COc1ccc2c(c1)CCN1CCc3ccccc3C21` (stereo unspecified), the result in experiment [1] and in experiment [4] was Active. In experiment [7], this compound displayed a Ki of 2120 nM. For the same compound, the result in [3] and in experiment [5] was inactive.
Regarding `Cc1ccccc1CC1c2ccc(O)cc2CCN1C` (stereo unspecified), the outcome in experiment [1] and in experiment [4] was Active. Besides, the values for the Ki in experiment [7] and in experiment [8] were 3020 nM and 2720 nM, respectively. Moreover, the outcome in experiment [3] and in experiment [5] was inactive.
For the compound `COc1ccc2c(c1)CCN1Cc3ccccc3CC21` (stereo unspecified), the result in experiment [1] and in experiment [4] was Active. Also, the inhibitory constant (Ki) is 185 nM in experiment [6]; 183 nM in experiment [7]; 2560 nM in experiment [2]; 320 nM in experiment [8]; 251 nM in experiment [9]. For the same compound, the result in [3] and in [5] was inactive.
As for `COc1ccc2c(c1)CCCN1Cc3ccccc3C21` (stereo unspecified), the outcome in experiment [4] was Active. In addition, in experiment [5], the outcome was inactive.
With `Oc1cc2c(cc1O)[C@H]1c3ccccc3CN[C@@H]1CC2`, the outcome in experiment [1] and in experiment [4] was Active. For the same compound, the outcome in experiment [3] and in experiment [5] was inactive.
For the compound `CCc1cc(OC)ccc1C1Cc2ccccc2CN1C` (stereo unspecified), the outcome in [1] and in experiment [4] was Active. The Ki in [6], in experiment [7], in experiment [2], in [8] and in experiment [9] was more than 10000 nM each time. Besides, the outcome in [3] and in [5] was inactive.
For `Oc1ccc2c(c1)CCN1Cc3ccccc3CC21` (stereo unspecified), the result in experiment [1] and in experiment [4] was Active. The Ki in experiment [6] turned out to be 41.1 nM; in experiment [7] it was 136 nM; in experiment [2], 5090 nM; in experiment [8], 486 nM; in experiment [9], 306 nM. The result in experiment [3] and in experiment [5] was inactive.
